Residue numbers refer to the chain shown, from its start. Values joined by “and” are separate entries in the source; they are usually repeats but may differ in a detail not shown here. Equal entries are not always repeated.
Columns and labels:
human ERα LBD = target: T1, human ERα LBD (Homo sapiens, UniProt P03372); test: Competitive fluorescence polarization binding assay, ERα
T1 sequence (P03372 311-547 limits assumed): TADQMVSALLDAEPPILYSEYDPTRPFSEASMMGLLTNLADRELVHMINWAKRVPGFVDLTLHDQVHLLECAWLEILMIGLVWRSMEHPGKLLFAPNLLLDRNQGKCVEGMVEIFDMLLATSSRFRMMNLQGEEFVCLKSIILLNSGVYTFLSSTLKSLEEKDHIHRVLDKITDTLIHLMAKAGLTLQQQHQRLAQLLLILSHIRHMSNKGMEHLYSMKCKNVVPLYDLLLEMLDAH

ERα [1] = target: T2, ERα (Homo sapiens, UniProt P03372); test: Immunoblot analysis of ERα degradation in T-47D cells; type: cell-based; conditions: 5 μmol/L over 12 h
T2 sequence (P03372 1-595): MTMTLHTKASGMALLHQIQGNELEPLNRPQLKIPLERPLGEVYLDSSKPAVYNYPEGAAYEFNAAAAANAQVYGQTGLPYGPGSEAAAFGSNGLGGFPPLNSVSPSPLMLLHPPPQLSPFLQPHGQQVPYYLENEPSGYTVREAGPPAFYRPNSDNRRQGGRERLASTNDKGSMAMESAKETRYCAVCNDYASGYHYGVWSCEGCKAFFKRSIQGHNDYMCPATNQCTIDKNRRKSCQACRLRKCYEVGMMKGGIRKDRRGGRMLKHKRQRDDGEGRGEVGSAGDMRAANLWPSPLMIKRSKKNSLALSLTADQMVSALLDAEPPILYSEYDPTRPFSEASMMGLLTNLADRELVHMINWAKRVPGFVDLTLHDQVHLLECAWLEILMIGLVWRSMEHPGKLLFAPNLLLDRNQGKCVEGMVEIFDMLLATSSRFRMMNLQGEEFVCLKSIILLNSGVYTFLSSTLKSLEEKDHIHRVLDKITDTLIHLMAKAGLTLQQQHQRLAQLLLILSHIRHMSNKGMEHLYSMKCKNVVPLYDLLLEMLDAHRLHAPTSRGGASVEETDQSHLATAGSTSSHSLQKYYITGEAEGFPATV

ERα C530S mutant [2] = target: T3, ERα C530S mutant (Homo sapiens, UniProt P03372, C530S); test: Transcriptional activity; type: cell-based
T3 sequence (P03372 1-595 C530S): T2 sequence (P03372 1-595) with C530S

ERα [3] = target: T2, ERα; test: Immunoblot analysis of ERα degradation in MCF-7 cells; type: cell-based
ERα [4] = test: Immunoblot analysis of ERα degradation across ERα^WT and ERα^MUT BC cell lines; type: cell-based, human; conditions: 5 μmol/L 29c with 10 μmol/L MG-132
ERα C530S mutant [5] = target: T3, ERα C530S mutant; test: Immunoblot analysis of ERα C530S mutant protein in HEK-293T cells; type: cell-based; conditions: HEK-293T^C530S cells, compared with wild type
Procedure, shortened: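 HEK-293T cells transfected with a plasmid carrying the single C530→S530 ERα point mutation, then treated with test compound. Cells lysed in RIPA buffer; proteins separated by SDS-PAGE and transferred to PVDF. Membranes blocked with 5% skim milk, probed overnight with rabbit anti-ERα and mouse anti-β-actin (loading control), then goat anti-rabbit secondary for 1 h. Developed by ECL.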

ERα Y537S = target: T4, ERα Y537S (Homo sapiens, UniProt P03372, Y537S); test: Immunoblot analysis of ERα degradation in T-47D^Y537S cells; type: cell-based; conditions: 5 μmol/L over 12 h
T4 sequence (P03372 1-595 Y537S): T2 sequence (P03372 1-595) with Y537S

ERα [6] = target: T2, ERα; test: Immunoblot analysis of ERα degradation in LCC-2 cells; type: cell-based; conditions: 5 μmol/L over 12 h
[7] = system: ERα^WT and ERα^MUT BC cell lines (MCF-7, LCC-2, T-47D, T-47D^D538G, T-47D^Y537S); test: Apoptosis by flow cytometry; type: cell-based, human; conditions: 5 μmol/L, 48 h
T-47D^D538G cells = test: Cell viability assay; type: cell-based, human; conditions: Homo sapiens, 72 h, read-out: T-47D^D538G IC50
ERα [8] = target: T2, ERα; test: cell-based; type: cell-based

CC(C)=CC(=O)Nc1ccc(C2=C(c3ccc(O)cc3)C3OC2CC3S(=O)(=O)N(CC(F)(F)F)c2ccc(O)cc2)cc1 (centres unmarked) [Compound 29c, N-(4-(3-(4-Hydroxyphenyl)-5-(N-(4-hydroxyphenyl)-N-(2,2,2-trifluoroethyl)sulfamoyl)-7-oxabicyclo[2.2.1]hept-2-en-2-yl)phenyl)-3-methylbut-2-enamide]
Ki (human ERα LBD): 0.09 nM | RBA ERα (human ERα LBD; IC50 estradiol/IC50 compound × 100, estradiol = 100%): 30.44% and 30.44 ± 1.13% | α/β ratio (human ERα LBD; ratio of RBA ERα to RBA ERβ): 49.90 | ERα degradation time course, T-47D (ERα [1]): completely degraded | IC50 (ERα C530S mutant [2]): 290 nM | Agonist mode ERα C530S Eff (%E2) (ERα C530S mutant [2]; ERα C530S mutant, HEK-293T): 2 ± 1 %E2 | Antagonist mode ERα C530S Eff (%E2) (ERα C530S mutant [2]; ERα C530S mutant, HEK-293T): 33 ± 2 %E2 | Effect of C530S mutation on antagonistic activity (ERα C530S mutant [2]; HEK-293T^C530S cells, compared with wild type): decreased | ERα degradation time course, MCF-7 (ERα [3]; 5 μmol/L over 24 h): completely degraded | ERα degradation (immunoblot) at 1 μmol/L (ERα [3]; MCF-7 cells, 1 μmol/L): efficient ability to degrade ERα | ERα degradation (immunoblot) (ERα [3]; MCF-7 cells, 1 or 5 μmol/L): effective in inducing ERα degradation | ERα degradation with proteasome inhibitor (ERα [4]): lost its ability to degrade ERα | ERα C530S degradation ability (ERα C530S mutant [5]): decreased | ERα degradation time course, T-47D^Y537S (ERα Y537S): completely degraded | ERα degradation time course, LCC-2 (ERα [6]): completely degraded | Induction of apoptosis [7]: significantly induced apoptosis | IC50 (T-47D^D538G cells): 1910 ± 180 nM | IC50 (ERα [8]): 23 nM | Agonist mode ERα Eff (%E2) (ERα [8]; control as 0%, 10 nmol/L E2 as 100%): 5 ± 1 %E2 | Antagonist mode ERα Eff (%E2) (ERα [8]; with 10 nmol/L 17β-estradiol): 76 ± 1 %E2
